Calls of active or inactive are those of the source. The rule behind the calls is not given here.
Legend:
rhinovirus A39 = assay: Antiviral activity against Human rhinovirus serotype 39 infected in human HeLa cells assessed as reduction in virus-induced cytopathic effect after 24 to 36 hrs by MTT assay; assay type: functional, organism-based; conditions: Rhinovirus A
How it was run: (§1)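 HeLa (Ohio) monolayers in DMEM with 1% nonessential amino acids and 10% fetal calf serum, infected at MOI 1, then given serial compound dilutions. Incubation 24−36 h at 33 °C, 3% CO2, until control CPE was almost total. Multicycle CPE reduction read by MTT. EC50 (50% CPE inhibition) taken from dose−response curves by linear regression. Pleconaril served as reference.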

rhinovirus B14 = assay: Antiviral activity against Human rhinovirus serotype 14 infected in human HeLa cells assessed as reduction in virus-induced cytopathic effect after 24 to 36 hrs by MTT assay; assay type: functional, organism-based; conditions: Rhinovirus B; how it was run: as §1
[1] = Cytotoxicity against human HeLa cells assessed as decrease in cell viability after 72 hrs by MTT assay; assay type: cell-based
How it was run: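 HeLa monolayers exposed to a range of compound concentrations at 37 °C, 5% CO2. Morphology (rounding, shrinking, detachment) checked by light microscopy at 24, 48 and 72 h. Viability measured by MTT colorimetry. CC50 is the concentration that lowered control absorbance by 50%.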

[2] = Selectivity index, ratio of CC50 for human HeLa cells to EC50 for Human rhinovirus serotype 39 infected in human HeLa cells; assay type: toxicity, cell-based; conditions: read-out: Ratio CC50/EC50
How it was run: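 Selectivity index computed as CC50 (MTT, uninfected HeLa) divided by EC50 (MTT, HRV39 CPE reduction in HeLa at MOI 1, 24−36 h at 33 °C).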

[3] = molecular target: T1, VP1 capsid protein (Human rhinovirus sp.) (UniProt Q7T664); assay: Inhibition of Human rhinovirus serotype 39 capsid infected in human HeLa cells assessed as reduction in virus-induced cytopathic effect at 5 ug/ml treated with virus inoculum measured after 24 to 36 hrs relative to control; assay type: cell-based; conditions: rhinovirus A39
T1 sequence (whole entry): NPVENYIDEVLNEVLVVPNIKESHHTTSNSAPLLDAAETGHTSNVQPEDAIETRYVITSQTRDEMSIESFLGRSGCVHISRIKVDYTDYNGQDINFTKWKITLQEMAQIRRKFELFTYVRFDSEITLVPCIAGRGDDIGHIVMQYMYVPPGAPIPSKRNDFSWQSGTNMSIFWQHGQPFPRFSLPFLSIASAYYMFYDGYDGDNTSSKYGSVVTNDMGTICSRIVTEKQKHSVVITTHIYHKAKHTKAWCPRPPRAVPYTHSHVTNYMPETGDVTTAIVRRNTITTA
How it was run: (§2)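 HeLa (Ohio strain) monolayers in 24-well plates (DMEM, 10% fetal calf serum) infected with ATCC HRV39 (working stock prepared as cell lysate). Compound at 5 μg/mL added before (−1 h), at (0 h) or after infection. Cells incubated in CO2 atmosphere for 24–36 h, then washed twice with HBSS. Virus yield inhibition (%) determined by virus-cell-based CPE reduction assay in HeLa cells. Pirodavir (5 μg/mL) served as positive control.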

[4] = molecular target: T1, VP1 capsid protein (Human rhinovirus sp.); assay: Inhibition of Human rhinovirus serotype 39 capsid infected in human HeLa cells assessed as reduction in virus-induced cytopathic effect at 5 ug/ml treated 2 hrs post viral infection measured after 24 to 36 hrs relative to control; assay type: cell-based; conditions: rhinovirus A39; how it was run: as §2
[5] = molecular target: T1, VP1 capsid protein (Human rhinovirus sp.); assay: Inhibition of Human rhinovirus serotype 39 capsid infected in human HeLa cells assessed as reduction in virus-induced cytopathic effect at 5 ug/ml treated 1 hr prior to viral infection measured 24 to 36 hrs post viral infection relative to control; assay type: cell-based; conditions: rhinovirus A39; how it was run: as §2
[6] = molecular target: T1, VP1 capsid protein (Human rhinovirus sp.); assay: Inhibition of Human rhinovirus serotype 39 capsid infected in human HeLa cells assessed as reduction in virus-induced cytopathic effect at 5 ug/ml treated 3 hrs post viral infection measured after 24 to 36 hrs relative to control; assay type: cell-based; conditions: rhinovirus A39; how it was run: as §2
[7] = molecular target: T1, VP1 capsid protein (Human rhinovirus sp.); assay: Inhibition of Human rhinovirus serotype 39 capsid infected in human HeLa cells assessed as reduction in virus-induced cytopathic effect at 5 ug/ml treated 1 hr post viral infection measured after 24 to 36 hrs relative to control; assay type: cell-based; conditions: rhinovirus A39; how it was run: as §2

COc1ccc(/C=C/CO)cc1OC
EC50 (rhinovirus A39): > 160 µM
EC50 (rhinovirus B14): > 160 µM
CC50 at 72 h [1]: 160 µM

C=C[C@H](O)C#CC#CC/C=C\CCCCCCCCO
selectivity ratio [2]: 8.1
EC50 (rhinovirus A39): 1.8 µM
EC50 (rhinovirus B14): > 14.6 µM
CC50 at 72 h [1]: 14.6 µM

C=CC(O)C#CC#C/C=C/C(O)CCCCCCCCO (configuration not stated)
EC50 (rhinovirus A39): > 107 µM
EC50 (rhinovirus B14): > 107 µM
CC50 at 72 h [1]: 107 µM

C/C=C(/C)C(=O)OC/C=C/c1ccc(OC)cc1
selectivity ratio [2]: 8
EC50 (rhinovirus A39): 30.9 µM
EC50 (rhinovirus B14): > 248 µM
CC50 at 72 h [1]: 248 µM

Cc1cc(CCCOc2c(C)cc(-c3noc(C(F)(F)F)n3)cc2C)on1 [PLECONARIL]
EC50 (rhinovirus A39): 0.1 µM
EC50 (rhinovirus B14): 0.3 µM
CC50 at 72 h [1]: 131 µM

CC(C)[C@@H]1CCC(C=O)=C[C@H]1O
EC50 (rhinovirus A39): > 47.6 µM
EC50 (rhinovirus B14): > 47.6 µM
CC50 at 72 h [1]: 47.6 µM

COc1ccc(/C=C/CO)cc1
EC50 (rhinovirus A39): > 189 µM
EC50 (rhinovirus B14): > 189 µM
CC50 at 72 h [1]: 189 µM

CCOC(=O)c1ccc(OCCC2CCN(c3ccc(C)nn3)CC2)cc1
inhibition [3]: Active

C/C=C(/C)C(=O)OC/C=C/c1ccc(OC)c(OC)c1
EC50 (rhinovirus A39): > 453 µM
EC50 (rhinovirus B14): > 453 µM
CC50 at 72 h [1]: 453 µM

CC(C)CC(=O)OC/C=C/c1ccccc1
EC50 (rhinovirus A39): > 142 µM
EC50 (rhinovirus B14): > 142 µM
CC50 at 72 h [1]: 142 µM

C/C=C(/C)C(=O)OC/C(=C/C)C(=O)OC/C=C/c1ccc(OC)cc1
EC50 (rhinovirus A39): > 36.3 µM
EC50 (rhinovirus B14): > 36.3 µM
CC50 at 72 h [1]: 36.3 µM

C/C=C(/C)C(=O)OC/C(=C/C)C(=O)OC/C=C/c1ccc(OC)c(OC)c1
inhibition [4]: 65%
selectivity ratio [2]: 8.4
inhibition [5]: 100%
inhibition [6]: 50%
EC50 (rhinovirus A39): 2.4 µM
inhibition [7]: 78%
EC50 (rhinovirus B14): > 20.3 µM
inhibition [3]: 90%
CC50 at 72 h [1]: 20.3 µM
